Data from ChEMBL document CHEMBL1129373, “Synthesis and evaluation of pregnane derivatives as inhibitors of human testicular 17 alpha-hydroxylase/C17,20-lyase” (J Med Chem, 1996).

Legend:
[1] = target: T1, Steroid 17-alpha-hydroxylase/17,20 lyase (Homo sapiens, UniProt P05093); assay: Inhibition of human testicular steroid 17-alpha-hydroxylase
T1 sequence (P05093 whole entry): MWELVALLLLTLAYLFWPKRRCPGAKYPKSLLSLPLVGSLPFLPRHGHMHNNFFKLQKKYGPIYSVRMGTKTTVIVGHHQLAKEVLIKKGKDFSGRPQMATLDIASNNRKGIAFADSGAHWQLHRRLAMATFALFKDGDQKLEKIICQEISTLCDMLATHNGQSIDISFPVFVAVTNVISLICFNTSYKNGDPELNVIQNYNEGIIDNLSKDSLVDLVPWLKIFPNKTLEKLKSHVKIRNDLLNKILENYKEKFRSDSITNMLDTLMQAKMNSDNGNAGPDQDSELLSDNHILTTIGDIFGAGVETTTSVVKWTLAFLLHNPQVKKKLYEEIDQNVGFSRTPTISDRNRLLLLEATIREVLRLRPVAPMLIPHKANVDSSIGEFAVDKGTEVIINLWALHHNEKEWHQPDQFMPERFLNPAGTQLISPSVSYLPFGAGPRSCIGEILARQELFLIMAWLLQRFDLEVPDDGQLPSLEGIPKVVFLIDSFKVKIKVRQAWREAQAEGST
How it was run: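 Human testicular microsomes (from orchidectomy testes, stored −70 °C, diluted in 0.1 M phosphate buffer; ca. 90 μg protein) incubated with [7-³H]pregnenolone (400 nM), NADPH-generating system and four to five inhibitor concentrations, pH 7.4, under oxygen, 5 min, 34 °C. Reverse-phase HPLC with radioactivity counting; hydroxylase activity from conversion to 17α-hydroxypregnenolone plus DHEA. IC50 by nonlinear regression; duplicates, repeated at least once.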

[2] = target: T1, Steroid 17-alpha-hydroxylase/17,20 lyase; assay: Inhibition of human testicular C17,20-lyase, cytochrome P450 17A1; No inhibition

| Compound | IC50 ([1]; read-out: IC50) [nM] | IC50 [2] | IC50 [1] |
| --- | --- | --- | --- |
| C[C@@H](C#N)C1CCC2C3CCC4=CC(=O)CC[C@]4(C)C3CC[C@@]21C (stereo partly specified) | 1100 |  |  |
| CC(O)C1CCC2C3CC=C4C[C@@H](O)CC[C@]4(C)C3CC[C@]12C (stereo partly specified) | 720 |  |  |
| C[C@@H](C=O)C1CCC2C3CCC4=CC(=O)CC[C@]4(C)C3CC[C@@]21C (stereo partly specified) | 230 |  |  |
| C[C@@H](O)C1CCC2C3CCC4=CC(=O)CC[C@]4(C)C3CC[C@@]21C (stereo partly specified) | 490 |  |  |
| CN(C=O)C1CCC2C3CCC4=CC(=O)CC[C@]4(C)C3CC[C@@]21C (stereo partly specified) | 800 |  |  |
| C[C@]12CCC3C(CC=C4C[C@@H](O)CC[C@@]43C)C1CCC2[C@]1(C)CO1 (stereo partly specified) | 730 |  |  |
| CC(=O)C1=CCC2C3CC=C4C[C@@H](O)CC[C@]4(C)C3CC[C@]12C (stereo partly specified) | 510 |  |  |
| C[C@@H](O)C1CCC2C3CC=C4C[C@@H](O)CC[C@]4(C)C3CC[C@@]21C (stereo partly specified) | 180 |  |  |
| C#CC1CCC2C3CC=C4C[C@@H](O)CC[C@]4(C)C3CC[C@]12C (stereo partly specified) | 3560 |  |  |
| C/C(=N\N(C)C)C1=CCC2C3CC=C4C[C@@H](O)CC[C@]4(C)C3CC[C@]12C (stereo partly specified) | 43700 |  |  |
| C/C(=N/O)C1=CCC2C3CC=C4C[C@@H](O)CC[C@]4(C)C3CC[C@]12C (stereo partly specified) | 16 |  |  |
| C[C@@H](N)[C@H]1CC[C@H]2[C@@H]3CC=C4C[C@@H](O)CC[C@]4(C)[C@H]3CC[C@]12C | 9800 |  |  |
| C[C@@H](O)[C@H]1CC[C@H]2[C@@H]3CCC4=CC(=O)CC[C@]4(C)[C@H]3CC[C@]12C | 2840 |  |  |
| C[C@H](N)[C@H]1CC[C@H]2[C@@H]3CC=C4C[C@@H](O)CC[C@]4(C)[C@H]3CC[C@]12C | 89800 |  |  |
| C[C@@H](/C=N/O)[C@H]1CC[C@H]2[C@@H]3CCC4=CC(=O)CC[C@]4(C)[C@H]3CC[C@]12C | 5980 |  |  |
| C/C(=N\N)[C@H]1CC[C@H]2[C@@H]3CC=C4C[C@@H](O)CC[C@]4(C)[C@H]3CC[C@]12C | 9980 |  |  |
| C/C(C#N)=C1/CCC2C3CCC4=CC(=O)CC[C@]4(C)C3CC[C@]12C (stereo partly specified) | 1220 |  |  |
| C[C@]12CC[C@H](O)CC1=CCC1C2CC[C@]2(C)/C(=N/N)CCC12 (stereo partly specified) | 6480 |  |  |
| C#C[C@]1(O)CCC2C3CCC4=CC(=O)CC[C@]4(C)C3CC[C@@]21C (stereo partly specified) |  | Not Active | No inhibition |
| C/C(=N/O)C1CCC2C3CC=C4C[C@@H](O)CC[C@]4(C)C3CC[C@]12C (stereo partly specified) | 530 |  |  |
| C[C@]12CC[C@H](O)CC1=CCC1C2CC[C@]2(C)/C(=N/O)CCC12 (stereo partly specified) | 13500 |  |  |
| C/C(=N\N(C)C)C1CCC2C3CC=C4C[C@@H](O)CC[C@]4(C)C3CC[C@]12C (stereo partly specified) |  | Not Active | No inhibition |
| C=CC1CCC2C3CC=C4C[C@@H](O)CC[C@]4(C)C3CC[C@]12C (stereo partly specified) | 2880 |  |  |
| CC(=O)C1=CCC2C3CCC4=CC(=O)CC[C@]4(C)C3CC[C@]12C (stereo partly specified) | 1770 |  |  |
